According to ChEMBL document CHEMBL1667806, “Synthesis and evaluation of anti-tubercular activity of new dithiocarbamate sugar derivatives” (2011):
In brackets after ≈: the same amount, converted by molar mass.

Tests used:
[1] = tested on: Mycobacterium tuberculosis; assay: Antimycobacterial activity against Mycobacterium tuberculosis H37Rv; assay type: functional
Staphylococcus aureus [2] = assay: microbe, parasite or virus in culture; assay type: functional; conditions: 873
Staphylococcus aureus [3] = assay: Antimicrobial activity against Staphylococcus aureus; assay type: functional
Escherichia coli [4] = assay: Antimicrobial activity against Escherichia coli DH5alpha; assay type: functional; conditions: DH5[alpha]
[5] = microbe, parasite or virus in culture; assay type: functional, Mycobacterium bovis BCG str. Tokyo 172; conditions: Mycobacterium tuberculosis variant bovis BCG
[6] = microbe, parasite or virus in culture; assay type: functional, Mycobacterium avium subsp. hominissuis; conditions: Mycobacterium avium, 104
Mycobacterium avium = assay: microbe, parasite or virus in culture; assay type: functional, Mycobacterium avium subsp. avium ATCC 25291; conditions: ATCC 2529
[7] = tested on: Mycobacterium tuberculosis; assay: Antimycobacterial activity against drug-sensitive Mycobacterium tuberculosis isolate 4; assay type: functional
Outline: (§1)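 MIC by broth dilution in Middlebrook 7H9 broth supplemented with albumin, dextrose and catalase.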

[8] = tested on: Mycobacterium tuberculosis; assay: Antimycobacterial activity against drug-sensitive Mycobacterium tuberculosis isolate 11; assay type: functional; outline: as §1
Escherichia coli [9] = assay: Antimicrobial activity against drug-sensitive Escherichia coli JM109; assay type: functional
Enterococcus faecalis [10] = assay: Antimicrobial activity against AGs-resistant Enterococcus faecalis ATCC 19434; assay type: functional
[11] = tested on: Mycobacterium tuberculosis; assay: Antimycobacterial activity against drug-sensitive Mycobacterium tuberculosis isolate 9; assay type: functional; outline: as §1
Staphylococcus aureus [12] = assay: Antimicrobial activity against methicillin-resistant Staphylococcus aureus MF490; assay type: functional
[13] = tested on: Mycobacterium tuberculosis; assay: Antimycobacterial activity against drug-sensitive Mycobacterium tuberculosis isolate 18; assay type: functional; outline: as §1
[14] = tested on: Mycobacterium tuberculosis; assay: Antimycobacterial activity against drug-sensitive Mycobacterium tuberculosis isolate 19; assay type: functional; outline: as §1
[15] = tested on: Mycobacterium tuberculosis; assay: Antimycobacterial activity against drug-sensitive Mycobacterium tuberculosis isolate 15; assay type: functional; outline: as §1
[16] = tested on: Mycobacterium tuberculosis; assay: Antimycobacterial activity against drug-sensitive Mycobacterium tuberculosis isolate 6; assay type: functional; outline: as §1
[17] = tested on: Mycobacterium tuberculosis; assay: Antimycobacterial activity against drug-sensitive Mycobacterium tuberculosis isolate 1; assay type: functional
Staphylococcus aureus [18] = assay: Antimicrobial activity against drug-sensitive Staphylococcus aureus RN4220; assay type: functional
[19] = tested on: Mycobacterium tuberculosis; assay: Antimycobacterial activity against drug-sensitive Mycobacterium tuberculosis isolate 14; assay type: functional; outline: as §1
[20] = tested on: Mycobacterium tuberculosis; assay: Antimycobacterial activity against drug-sensitive Mycobacterium tuberculosis isolate 10; assay type: functional; outline: as §1
Pseudomonas aeruginosa = assay: Antibacterial activity against drug-sensitive Pseudomonas aeruginosa PAO1; assay type: functional
Staphylococcus aureus [21] = assay: Antimicrobial activity against drug-sensitive Staphylococcus aureus 209PJC-1; assay type: functional
[22] = tested on: Mycobacterium tuberculosis; assay: Antimycobacterial activity against drug-sensitive Mycobacterium tuberculosis isolate 17; assay type: functional; outline: as §1
Klebsiella pneumoniae = assay: Antibacterial activity against […] Klebsiella pneumoniae ATCC BAA-1705; assay type: functional
[23] = tested on: Mycobacterium tuberculosis; assay: Antimycobacterial activity against drug-sensitive Mycobacterium tuberculosis isolate 8; assay type: functional; outline: as §1
[24] = tested on: Mycobacterium tuberculosis; assay: Antimycobacterial activity against drug-sensitive Mycobacterium tuberculosis isolate 5; assay type: functional; outline: as §1
[25] = tested on: Mycobacterium tuberculosis; assay: Antimycobacterial activity against drug-sensitive Mycobacterium tuberculosis isolate 13; assay type: functional; outline: as §1
[26] = tested on: Mycolicibacterium smegmatis; assay: microbe, parasite or virus in culture; assay type: functional; conditions: JATA 64.01
[27] = tested on: Mycobacterium tuberculosis; assay: Antimycobacterial activity against drug-sensitive Mycobacterium tuberculosis isolate 3; assay type: functional; outline: as §1
Enterococcus faecalis [28] = assay: Antimicrobial activity against AGs-resistant Enterococcus faecalis ATCC 19433; assay type: functional
[29] = tested on: Mycobacterium tuberculosis; assay: Antimycobacterial activity against drug-sensitive Mycobacterium tuberculosis isolate 7; assay type: functional; outline: as §1
[30] = tested on: Mycobacterium tuberculosis; assay: Antimycobacterial activity against drug-sensitive Mycobacterium tuberculosis isolate 16; assay type: functional; outline: as §1
[31] = tested on: Mycobacterium tuberculosis; assay: Antimycobacterial activity against drug-sensitive Mycobacterium tuberculosis isolate 20; assay type: functional; outline: as §1
[32] = tested on: Mycobacterium tuberculosis; assay: Antimycobacterial activity against drug-sensitive Mycobacterium tuberculosis isolate 12; assay type: functional; outline: as §1
[33] = tested on: Mycobacterium tuberculosis; assay: Antimycobacterial activity against drug-sensitive Mycobacterium tuberculosis isolate 2; assay type: functional; outline: as §1

CCC(=O)N[C@@H]1[C@@H](O)[C@H](O)[C@@H](CO)O[C@H]1SC(=S)N(C)C
MIC [1]: 50 µg/mL (≈ 148 µM)

C[C@@H](O)[C@H]1C(=O)N2C(C(=O)O)=C(SCCNC=N)C[C@H]12 [IMIPENEM ANHYDROUS]
MIC [1]: 3.13 µg/mL (≈ 10.5 µM) | MIC (Staphylococcus aureus [2]): 0.1 µg/mL (≈ 0.334 µM) | MIC (Staphylococcus aureus [3]): 0.1 µg/mL (≈ 0.334 µM) | MIC (Escherichia coli [4]): 0.1 µg/mL (≈ 0.334 µM) | MIC [5]: 3.13 µg/mL (≈ 10.5 µM)

NNC(=O)c1ccncc1 [ISONIAZID]
MIC [1]: 0.04 µg/mL (≈ 0.292 µM) | MIC (Staphylococcus aureus [2]): > 100 µg/mL | MIC [6]: 1.56 µg/mL (≈ 11.4 µM) | MIC (Staphylococcus aureus [3]): > 100 µg/mL | MIC (Escherichia coli [4]): > 100 µg/mL | MIC [5]: 0.04 µg/mL (≈ 0.292 µM) | MIC (Mycobacterium avium): 3.13 µg/mL (≈ 22.8 µM)

N.S=C(S)N1CCCC1 [PYRROLIDINE DITHIOCARBAMIC ACID, AMMONIUM SALT]
MIC [7]: 0.2 µg/mL | MIC [8]: 0.2 µg/mL | MIC (Escherichia coli [9]): > 32 µg/mL | MIC (Enterococcus faecalis [10]): 32 µg/mL | MIC [11]: 0.2 µg/mL | MIC (Staphylococcus aureus [12]): 8 µg/mL | MIC [13]: 0.2 µg/mL | MIC [1]: 0.2 µg/mL | MIC [14]: 0.4 µg/mL | MIC [15]: 0.2 µg/mL | MIC (Staphylococcus aureus [2]): 12.5 µg/mL | MIC [6]: 3.13 µg/mL | MIC [16]: 0.2 µg/mL | MIC [17]: 0.2 µg/mL | MIC (Staphylococcus aureus [3]): 12.5 µg/mL | MIC (Staphylococcus aureus [18]): 8 µg/mL | MIC [19]: 0.2 µg/mL | MIC [20]: 0.2 µg/mL | MIC (Pseudomonas aeruginosa): > 32 µg/mL | MIC (Escherichia coli [4]): 12.5 µg/mL | MIC (Staphylococcus aureus [21]): 8 µg/mL | MIC [5]: 0.4 µg/mL | MIC [22]: 0.2 µg/mL | MIC (Klebsiella pneumoniae): > 32 µg/mL | MIC [23]: 0.4 µg/mL | MIC [24]: 0.2 µg/mL | MIC [25]: 0.4 µg/mL | MIC [26]: > 100 µg/mL | MIC [27]: 0.2 µg/mL | MIC (Enterococcus faecalis [28]): 32 µg/mL | MIC [29]: 0.4 µg/mL | MIC (Mycobacterium avium): 3.13 µg/mL | MIC [30]: 0.2 µg/mL | MIC [31]: 0.4 µg/mL | MIC [32]: 0.2 µg/mL | MIC [33]: 0.2 µg/mL

CN(C)C(=S)S[C@@H]1O[C@H](CO)[C@@H](O)[C@H](O)[C@H]1N
MIC [1]: 50 µg/mL (≈ 177 µM)

CC(=O)N[C@@H]1[C@@H](O)[C@H](O)[C@@H](CO)O[C@H]1O [N-ACETYLGLUCOSAMINE]
MIC [1]: > 100 µg/mL | MIC (Staphylococcus aureus [2]): > 100 µg/mL | MIC [6]: > 100 µg/mL | MIC (Staphylococcus aureus [3]): > 100 µg/mL | MIC (Escherichia coli [4]): > 100 µg/mL | MIC [5]: > 100 µg/mL | MIC (Mycobacterium avium): > 100 µg/mL

CCN(CC)C(=S)[S-].[Na+] [DITIOCARB SODIUM]
MIC [1]: 3.13 µg/mL | MIC [5]: 3.13 µg/mL | MIC [26]: > 100 µg/mL

CCCCCCCCCCCCCCCCCC(=O)N[C@@H]1[C@@H](O)[C@H](O)[C@@H](CO)O[C@H]1SC(=S)N(C)C
MIC [1]: 100 µg/mL (≈ 182 µM)

CC(=O)N[C@@H]1[C@@H](O)[C@H](O)[C@@H](CO)O[C@H]1SC(=S)N(C)C
MIC [1]: 25 µg/mL (≈ 77.1 µM) | MIC (Staphylococcus aureus [2]): > 100 µg/mL | MIC [6]: > 100 µg/mL | MIC (Staphylococcus aureus [3]): > 100 µg/mL | MIC (Escherichia coli [4]): > 100 µg/mL | MIC [5]: 31.3 µg/mL (≈ 96.5 µM) | MIC (Mycobacterium avium): > 100 µg/mL

CN(C)C(=S)S[C@@H]1O[C@H](CO)[C@@H](O)[C@H](O)[C@H]1NC(=O)C1CC1
MIC [1]: 50 µg/mL (≈ 143 µM)

CC[C@@H](CO)NCCN[C@@H](CC)CO [ETHAMBUTOL]
MIC [1]: 2.5 µg/mL (≈ 12.2 µM) | MIC (Staphylococcus aureus [2]): > 100 µg/mL | MIC [6]: 1.6 µg/mL (≈ 7.83 µM) | MIC (Staphylococcus aureus [3]): > 100 µg/mL | MIC (Escherichia coli [4]): > 100 µg/mL | MIC [5]: 1.5 µg/mL (≈ 7.34 µM) | MIC (Mycobacterium avium): 1.6 µg/mL (≈ 7.83 µM)
